The text below walks through data of ChEMBL document CHEMBL1649213, “The arabinosyltransferase EmbC is inhibited by ethambutol in Mycobacterium tuberculosis” (2009).

Molecules are shown by their SMILES. Converted amounts (≈) assume the structure as drawn. The source made the active and inactive calls. The rule behind the calls is not given here.

A word on the MIC: it is the lowest concentration that inhibits growth of the organism. A word on the MIC90: it is the lowest concentration that inhibits either 90% of growth or 90% of the strains tested, depending on the study.

For experiment [1], the system named is Mycolicibacterium smegmatis. In words: Antimicrobial activity against Mycobacterium smegmatis expressing EmbC M286I mutant gene after 48 hrs by agar proportion method. The class given is functional.
The test system of experiment [2] is Mycolicibacterium smegmatis. Description: Antimicrobial activity against Mycobacterium smegmatis expressing EmbC M286V mutant gene after 48 hrs by agar proportion method. It is filed as functional.
Experiment [3] concerns Mycolicibacterium smegmatis. Description: Antimicrobial activity against Mycobacterium smegmatis expressing EmbC D280G mutant gene after 48 hrs by agar proportion method. The class given is functional.
Experiment [4] concerns Mycolicibacterium smegmatis. In words: Antimicrobial activity against Mycobacterium smegmatis expressing EmbC gene after 48 hrs by agar proportion method. The class given is functional, organism-based.
For experiment [5], the system named is Mycobacterium tuberculosis. In words: Antimicrobial activity against Mycobacterium tuberculosis expressing EmbC gene after 48 hrs by agar proportion method. The class given is functional.
The subject of experiment [6] is Mycolicibacterium smegmatis. In words: Antimicrobial activity against Mycobacterium smegmatis expressing EmbC M286L mutant gene at 32 ug/ml after 48 hrs. The class given is functional, organism-based.
In experiment [7] the test system is Mycolicibacterium smegmatis. In words: Antimicrobial activity against Mycobacterium smegmatis expressing EmbC D280G mutant gene at 32 ug/ml after 48 hrs. It is filed as functional, organism-based.
In experiment [8] the test system is Mycobacterium tuberculosis. Description: Antimicrobial activity against Mycobacterium tuberculosis expressing EmbC gene after 48 hrs. The class given is functional.
Experiment [9] concerns T1, Probable arabinosyltransferase A (Mycobacterium smegmatis (strain ATCC 700084 / mc(2)155)), A0R612 [D280G].
T1 sequence (whole entry): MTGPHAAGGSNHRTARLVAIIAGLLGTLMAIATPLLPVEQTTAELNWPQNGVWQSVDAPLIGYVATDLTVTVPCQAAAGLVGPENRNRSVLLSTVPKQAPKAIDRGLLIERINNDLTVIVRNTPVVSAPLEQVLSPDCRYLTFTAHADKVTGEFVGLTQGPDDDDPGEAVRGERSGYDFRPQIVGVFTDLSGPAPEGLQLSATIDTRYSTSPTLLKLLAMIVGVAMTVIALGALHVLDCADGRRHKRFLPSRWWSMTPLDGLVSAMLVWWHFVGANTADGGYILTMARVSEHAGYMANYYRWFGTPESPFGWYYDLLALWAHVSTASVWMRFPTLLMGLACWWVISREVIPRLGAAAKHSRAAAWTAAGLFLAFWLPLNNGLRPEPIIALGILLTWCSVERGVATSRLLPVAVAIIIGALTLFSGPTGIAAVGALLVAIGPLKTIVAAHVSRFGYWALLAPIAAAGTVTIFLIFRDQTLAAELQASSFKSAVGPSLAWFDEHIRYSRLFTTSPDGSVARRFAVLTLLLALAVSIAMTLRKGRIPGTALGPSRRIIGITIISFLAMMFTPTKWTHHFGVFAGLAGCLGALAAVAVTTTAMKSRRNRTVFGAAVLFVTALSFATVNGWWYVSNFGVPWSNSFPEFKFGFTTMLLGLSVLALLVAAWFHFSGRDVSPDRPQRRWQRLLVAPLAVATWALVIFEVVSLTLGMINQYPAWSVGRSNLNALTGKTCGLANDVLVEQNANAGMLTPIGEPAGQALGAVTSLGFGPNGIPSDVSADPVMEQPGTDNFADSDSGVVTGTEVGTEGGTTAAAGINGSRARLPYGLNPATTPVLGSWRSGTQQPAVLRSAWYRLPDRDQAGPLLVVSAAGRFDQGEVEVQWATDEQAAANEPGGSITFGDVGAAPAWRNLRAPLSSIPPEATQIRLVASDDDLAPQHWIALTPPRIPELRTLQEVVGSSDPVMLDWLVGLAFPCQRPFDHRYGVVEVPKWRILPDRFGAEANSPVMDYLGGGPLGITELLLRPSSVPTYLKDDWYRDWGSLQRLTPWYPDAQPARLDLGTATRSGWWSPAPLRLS
Description: Inhibition of Mycobacterium smegmatis EmbC D280G mutant assessed as effect on LAM production at 32ug/ml after 2 hrs by immunoblotting. As to conditions: Mycolicibacterium smegmatis. For orientation: A western blot detects proteins with antibodies after separation by electrophoresis.

In experiment [10] the test system is Mycobacterium tuberculosis. In words: Antimicrobial activity against Mycobacterium tuberculosis embA gene after 48 hrs by agar proportion method. It is filed as functional.
Experiment [11] concerns Mycolicibacterium smegmatis. Description: Antimicrobial activity against Mycobacterium smegmatis expressing EmbC M286V mutant gene at 32 ug/ml after 48 hrs. The class given is functional, organism-based.
In experiment [12] the test system is Mycolicibacterium smegmatis. Description: Antimicrobial activity against Mycobacterium smegmatis expressing EmbC M286I mutant gene at 32 ug/ml. It is filed as functional, organism-based.
Experiment [13] deals with Mycolicibacterium smegmatis. Description: Antimicrobial activity against Mycobacterium smegmatis expressing EmbC M286L mutant gene after 48 hrs by agar proportion method. The class given is functional.
Experiment [14] has as its system Mycobacterium tuberculosis. Description: Inhibition of Mycobacterium tuberculosis EmbC assessed as effect on LAM production at 1 ug/ml after 2 hrs by immunoblotting. A digest of the protocol:
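M. tuberculosis grown in 7H9 plus 10% OADC with hygromycin 100 µg/ml, kanamycin 20 µg/ml and EMB 0 to 128 µg/ml for 14 days. Cells extracted in phenol-water (1:1) at 80°C for 2 h, then chloroform added. Aqueous phase run on denaturing, nonreducing acrylamide gels with periodic acid-Schiff staining or CS-35 anti-LAM immunoblot.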

For `CC[C@@H](CO)NCCN[C@@H](CC)CO` [ETHAMBUTOL], the MIC was determined as 32 µg/mL (≈ 157 µM) in experiment [1]; 32 µg/mL (≈ 157 µM) in experiment [2]; 64 µg/mL (≈ 313 µM) in [3]; 3 µg/mL (≈ 14.7 µM) in [8]; 3 µg/mL (≈ 14.7 µM) in experiment [10]; 64 µg/mL (≈ 313 µM) in experiment [13]. The MIC entry in experiment [4] is “inactive”. This compound also had an MIC90 in experiment [5] of 1 µg/mL (≈ 4.89 µM). The outcome in experiment [6], in experiment [7], in [11] and in [12] was inactive. In addition, the inhibition result in experiment [9] and in [14] was “Active” in each case.
